The structures appear in SMILES notation.

The text below walks through data of ChEMBL document CHEMBL1122794, “[(Arylcarbonyl)oxy]propanolamines. 1. Novel beta-blockers with ultrashort duration of action” (J Med Chem, 1984).

For series [1], the species on record is Canis familiaris. The experiment in a line: Time taken for 80% recovery at a dose of 15 microg (3-h infusion period). Type of series: functional, organism-based. The settings on record: Canis lupus familiaris.
A short description of series [2]: T1/2 in canine blood. Type of series: ADME, […], Canis lupus familiaris. The settings on record: dog. A digest of the protocol: (§1)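 1 mL of solution containing 50 µg of compound was added to 1 mL of dog or human whole blood, or to 1 mL of 33% (w/v) canine liver homogenate. They were assayed by HPLC on a phenyl column with 60% acetonitrile/40% 0.05 M sodium phosphate (pH 6.6) and UV detection. Half-life was read graphically from concentration versus time.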

For series [3], the species on record is Canis familiaris. The experiment in a line: Percent inhibition of isoproterenol induced tachycardia at a dose of 15 microg (3-h infusion period). The format is functional, Canis lupus familiaris.
The species entered for series [4] is Canis familiaris. The series can be described thus: Percent inhibition of isoproterenol induced tachycardia at a dose of 70 microg (3-h infusion period). The format is functional, Canis lupus familiaris.
Series [5] can be described thus: Time in which 1/2 of the initial amount disappeared in human blood. The format is ADME, organism-based. Summed up:
as §1

Series [6] deals with T1, Adrenergic receptor beta (Homo sapiens, UniProt P08588+P07550+P13945). The experiment in a line: In Vitro inhibition of the beta adrenergic receptor in guinea pig atria. Type of series: tissue-based, Cavia porcellus. The conditions noted are these: target entry is the homologue from another species.
For series [7], the species on record is Canis familiaris. The series can be described thus: Time taken for 80% recovery at a dose of 70 microg (3-h infusion period). The settings on record: Canis lupus familiaris. The format is functional, organism-based. Summed up: (§2)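 After the infusion ended, the time to 80% recovery of the blockade was recorded as duration of action. The listed dose is the average amount infused per minute over the 3-h period, in µg/(kg min).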

Series [8] is described as follows: t1/2 in canine liver. The conditions noted are these: dog. The format is ADME, Canis lupus familiaris.
In series [9] the target is T1, Adrenergic receptor beta. The series can be described thus: In vitro blocking of beta adrenergic receptor in guinea pig trachea. The settings on record: target entry is the homologue from another species. The format is tissue-based, Cavia porcellus.
Series [10] can be described thus: Selectivity determined by expression 10[pA2(atria) - pA2 (trachea)] in guinea pig. Type of series: functional, Cavia porcellus.
A short description of series [11]: Stability at pH 7.4 and 37 degree Celsius (after 18 h). The format is physicochemical. The settings on record: buffer. A digest of the protocol: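 Chemical stability was tested in pH 7.4 buffer at 37 °C. The percentage of parent compound remaining after 18 h of incubation was recorded.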
Series [12] is filed under the species Canis familiaris. The series can be described thus: Percent inhibition of isoproterenol induced tachycardia at a dose of 10 microg (3-h infusion period). Type of series: functional, Canis lupus familiaris.
For series [13], the species on record is Canis familiaris. The experiment in a line: Time taken for 80% recovery at a dose of 10 microg (3-h infusion period). The conditions noted are these: Canis lupus familiaris. The format is functional, organism-based.
Series [14] has as its target Beta-2 adrenergic receptor (Cavia porcellus) (UniProt Q8K4Z4). The series can be described thus: In Vitro evaluation for […] selectivity in guinea pig. A digest of the protocol:
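Selectivity index calculated as 10^[pA2(atria) − pA2(trachea)] from pA2 values measured in isolated guinea pig atria and trachea. A minus sign denotes β2 selectivity.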

A short description of series [15]: Time in which 1/2 of the initial amount disappeared in canine liver. Type of series: ADME, […], Canis lupus familiaris. The conditions noted are these: dog. A digest of the protocol:
as §1

Series [16] in a line: Time in which 1/2 of the initial amount disappeared in canine blood. The format is ADME, […], Canis lupus familiaris. The settings on record: dog. A digest of the protocol:
as §1

The species named for series [17] is Canis familiaris. The series can be described thus: Time taken for 80% recovery at a dose of 100 microg (3-h infusion period). Type of series: functional, organism-based. The settings on record: Canis lupus familiaris.
The species named for series [18] is Canis familiaris. The experiment in a line: Percent inhibition of isoproterenol induced tachycardia at a dose of 100 microg (3-h infusion period). The format is functional, Canis lupus familiaris.
The species entered for series [19] is Canis familiaris. The series can be described thus: Time taken for 80% recovery at a dose of 18 microg (3-h infusion period). The format is functional, organism-based. The conditions noted are these: Canis lupus familiaris.
The species named for series [20] is Canis familiaris. The series can be described thus: Time taken for 80% recovery at a dose of 209 microg (3-h infusion period). The settings on record: Canis lupus familiaris. The format is functional, organism-based.
Series [21] is filed under the species Canis familiaris. The series can be described thus: Time taken for 80% recovery at a dose of 8 microg (3-h infusion period). Type of series: functional, organism-based. The settings on record: Canis lupus familiaris. Summed up: as §2
The species entered for series [22] is Canis familiaris. The experiment in a line: Percent inhibition of isoproterenol induced tachycardia at a dose of 8 microg (3-h infusion period). The format is functional, Canis lupus familiaris.
The species entered for series [23] is Canis familiaris. The experiment in a line: Percent inhibition of isoproterenol induced tachycardia at a dose of 23 microg (3-h infusion period). The format is functional, Canis lupus familiaris.
Series [24] is filed under the species Canis familiaris. The experiment in a line: Time taken for 80% recovery at a dose of 23 microg (3-h infusion period). Type of series: functional, organism-based. The settings on record: Canis lupus familiaris.
For series [25], the species on record is Canis familiaris. The experiment in a line: Time taken for 80% recovery at a dose of 27 microg (3-h infusion period). Type of series: functional, organism-based. The conditions noted are these: Canis lupus familiaris.
Series [26] is filed under the species Canis familiaris. The experiment in a line: Percent inhibition of isoproterenol induced tachycardia at a dose of 27 microg (3-h infusion period). The format is functional, Canis lupus familiaris.
The species entered for series [27] is Canis familiaris. The experiment in a line: Percent inhibition of isoproterenol induced tachycardia at a dose of 0.59-1.26 microg (3-h infusion period). The format is functional, Canis lupus familiaris.
For series [28], the species on record is Canis familiaris. The experiment in a line: Time taken for 80% recovery at a dose of 0.59-1.26 microg (3-h infusion period). The format is functional, organism-based. The settings on record: Canis lupus familiaris.
For series [29], the species on record is Canis familiaris. The experiment in a line: Time taken for 80% recovery at a dose of 25 microg (3-h infusion period). The conditions noted are these: Canis lupus familiaris. Type of series: functional, organism-based.
Series [30] is filed under the species Canis familiaris. The series can be described thus: Time taken for 80% recovery at a dose of 28 microg (3-h infusion period). Type of series: functional, organism-based. The settings on record: Canis lupus familiaris.

Beta-2 adrenergic receptor (Cavia porcellus), sequence (Q8K4Z4 whole entry, looked up): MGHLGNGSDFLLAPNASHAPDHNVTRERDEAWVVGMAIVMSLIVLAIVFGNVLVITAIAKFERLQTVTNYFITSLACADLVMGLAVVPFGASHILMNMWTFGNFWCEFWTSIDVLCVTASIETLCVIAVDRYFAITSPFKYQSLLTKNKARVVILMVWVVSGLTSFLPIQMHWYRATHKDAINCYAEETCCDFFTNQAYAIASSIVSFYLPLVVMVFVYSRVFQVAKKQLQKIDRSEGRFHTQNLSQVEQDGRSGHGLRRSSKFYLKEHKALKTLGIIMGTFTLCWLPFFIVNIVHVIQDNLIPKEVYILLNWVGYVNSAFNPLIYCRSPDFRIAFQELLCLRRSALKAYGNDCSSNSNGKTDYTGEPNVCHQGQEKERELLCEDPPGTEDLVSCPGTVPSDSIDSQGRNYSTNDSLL

With `CC(=O)NCC(C)(C)NCC(O)COC(=O)c1ccccc1F` (stereo not drawn), the Recovery time in the series listed under Canis familiaris [1] was 35 min. The compound also had a half-life in series [2] of 7.5 min. In the series listed under Canis familiaris [3], this compound returned an Inhibition of 61%.
As for `CC(C)(C)NCC(O)COC(=O)c1ccccc1` (stereo not drawn), the Inhibition in the series filed under Canis familiaris [4] came to 65%. The results for the half-life in series [5], in series [8] and in series [2] were 5.3 min, 20 min and 7.3 min, respectively. In addition, the pA2 on Adrenergic receptor beta [6] is reported as 6.8; at Adrenergic receptor beta [9], 7.7. In the series filed under Canis familiaris [7], this compound returned a Recovery time above 60 min. The compound further had a Selectivity in series [10] of -8. Further, the amount remaining at 18 h in series [11] amounted to 99%.
In the series filed under Canis familiaris [12], `CC(C)(CNC(=O)Cc1ccccc1)NCC(O)COC(=O)c1ccccc1F` (stereo not drawn) gave an Inhibition of 68%. Further, the pA2 on Adrenergic receptor beta [6] is on record as 7.4; at Adrenergic receptor beta [9], 8.1. In addition, the values for the half-life in series [8] and in [2] were 25 min and 6 min, respectively. The compound also returned a Recovery time in the series filed under Canis familiaris [13] of 19 min. The compound further returned a Selectivity in [10] of -5.
`CC(C)(C)NCC(O)COC(=O)c1ccc(C=O)cc1` (stereo not drawn) came in with a Selectivity in series [14] of 1. Besides, the pA2 is listed as 6.2 at Adrenergic receptor beta [6] and 6.3 at Adrenergic receptor beta [9]. For the same compound, the half-life in series [15] stood at 1 min; in series [16], 14 min.
With `COc1ccc(CCNCC(O)COC(=O)c2ccccc2F)cc1OC` (stereo not drawn), the results for the pA2 on Adrenergic receptor beta [6] and at Adrenergic receptor beta [9] were 6.1 and 5.7, respectively. In addition, the Selectivity in series [10] was 2.5. The compound further displayed a Recovery time in the series filed under Canis familiaris [17] above 60 min. Besides, in the series listed under Canis familiaris [18], the Inhibition worked out at 48%. The same compound yielded an amount remaining at 18 h in series [11] of 35%.
`CC(C)(C)NCC(O)COC(=O)c1ccccc1Cl` (stereo not drawn) gave a Recovery time in the series listed under Canis familiaris [19] above 35 min. For the same compound, the half-life is 6 min in [5], 72 min in series [8] and 31 min in series [2]. In addition, the share remaining at 18 h in series [11] turned out to be 98%.
With `COc1ccc(C(=O)OCC(O)CNC(C)C)cc1` (stereo not drawn), in the series filed under Canis familiaris [20], the Recovery time was above 60 min. The half-life came out at 55 min in series [5], 37 min in series [8] and 150 min in [2]. For the same compound, the pA2 on Adrenergic receptor beta [6] was found to be 6; on Adrenergic receptor beta [9], 6.3. Besides, the Selectivity in series [10] is -2.
For `CC(C)(CNC(=O)C1CCCCC1)NCC(O)COC(=O)c1ccccc1F` (stereo not drawn), the pA2 is on record as 7.7 at Adrenergic receptor beta [6] and 7.2 on Adrenergic receptor beta [9]. The compound also displayed a Recovery time in the series filed under Canis familiaris [21] of 12 min. For the same compound, in series [10], the Selectivity stood at 3. Besides, the Inhibition in the series listed under Canis familiaris [22] was found to be 61%.
Consider `CC(C)(C)NCC(O)COC(=O)c1ccc([N+](=O)[O-])cc1Cl` (stereo not drawn), for which the figures for the pA2 on Adrenergic receptor beta [6] and at Adrenergic receptor beta [9] were 6.6 and 6.5, respectively. In the series listed under Canis familiaris [23], this compound yielded an Inhibition of 85%. In [10], this compound came in with a Selectivity of 1. In addition, the Recovery time in the series filed under Canis familiaris [24] was above 60 min.
With `CC(C)(C)NCC(O)COC(=O)c1ccccc1O` (stereo not drawn), the Recovery time in the series listed under Canis familiaris [25] is above 60 min. Also, the pA2 at Adrenergic receptor beta [6] worked out at 7.1; at Adrenergic receptor beta [9] it was 8. Besides, the half-life was 31 min in series [8] and 41 min in [2]. The compound further had a Selectivity in series [10] of -9. Further, in the series listed under Canis familiaris [26], the Inhibition worked out at 73%.
Take `CC(C)NCC(O)COC(=O)c1ccc(N)cc1` (stereo not drawn): the Inhibition in the series listed under Canis familiaris [27] turned out to be 80%. In addition, the results for the half-life in series [5], in series [8] and in series [2] were 60 min, above 180 min and above 180 min, respectively. Also, the pA2 at Adrenergic receptor beta [6] was 6.7; at Adrenergic receptor beta [9], 6.6. This compound showed a Recovery time in the series listed under Canis familiaris [28] above 60 min. This compound gave a Selectivity in series [10] of 1.
Regarding `CC(C)NCC(O)COC(=O)c1ccc(O)cc1` (stereo not drawn), the results for the pA2 on Adrenergic receptor beta [6] and at Adrenergic receptor beta [9] were 6.8 and 7.2, respectively. The same compound displayed a Selectivity in series [10] of -2.5. Also, the Recovery time in the series listed under Canis familiaris [29] is above 45 min.
In turn, `CC(C)(C)NCC(O)COC(=O)c1ccc2c(c1)OCO2` (stereo not drawn) had a Recovery time in the series listed under Canis familiaris [30] above 60 min. The same compound came in with a pA2 at Adrenergic receptor beta [6] of 6.9.
